A short description of series [1]: Toxicity in brine shrimp. In kind it is organism-based. Conditions: artemia, in vivo.
The subject of series [2] is A549. Put plainly: Cytotoxicity against human A549 cells after 7 days by MTT assay. As to conditions: A549, 168 h, read-out: ED50 (the source's name). It counts as functional. In outline: (§1)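 Seven-day MTT assay of each compound against the human solid tumour lines A-549 (lung carcinoma), MCF-7 (breast carcinoma) and HT-29 (colon adenocarcinoma), run at a cell culture core laboratory. Adriamycin served as the positive control. Values from separate runs of the cell culture assay were reported apart.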
(In general: Tetrazolium dyes change colour on reduction, which living cells bring about.)

Series [3] deals with MCF7. Put plainly: Cytotoxicity against human MCF7 cells after 7 days by MTT assay. It counts as functional. As to conditions: MCF7, 168 h, read-out: ED50 (the source's name). In outline:
as §1

Series [4] deals with HT-29. Put plainly: Cytotoxicity against human HT-29 cells after 7 days by MTT assay. In kind it is functional. Conditions: HT-29, 168 h, read-out: ED50 (the source's name). A digest of the protocol:
as §1

As usually defined, the LC50 is the concentration that kills 50% of the test population. A higher LC50 goes with a less lethal substance.

In brackets after ≈: the same amount, converted by molar mass.

In series [1], `CCCCCCCCCC/C=C\CC[C@@H](O)[C@H]1CC[C@H]([C@H](O)CCCCC(O)CCCCC[C@@H](O)CC2=C[C@H](C)OC2=O)O1` (stereo not given in full) [XYLOMATENIN] had an LC50 of 770 ng/mL (≈ 1.24 µM). Besides, the EC50 in series [2] was less than 1 ng/mL; in series [3] it was 631 ng/mL (≈ 1.01 µM); in series [4], less than 1 ng/mL.

For `CCCCCCCCCC/C=C\CC[C@@H](O)[C@H]1CC[C@H]([C@H](O)CCCCCCC(O)CCC[C@@H](O)CC2=C[C@H](C)OC2=O)O1` (stereo not given in full) [XYLOPIEN], the LC50 in series [1] came to 871 ng/mL (≈ 1.4 µM). In addition, the EC50 in series [2] was determined as 3.64 ng/mL (≈ 0.00584 µM); in series [3] it was 7.11 ng/mL (≈ 0.0114 µM); in series [4], 7.26 ng/mL (≈ 0.0117 µM).

For the molecule `COc1cccc2c1C(=O)c1c(O)c3c(c(O)c1C2=O)C[C@@](O)(C(=O)CO)C[C@@H]3O[C@H]1C[C@H](N)[C@H](O)[C@H](C)O1` [DOXORUBICIN], the values for the EC50 in series [2] and in series [4] were 1.1 ng/mL (≈ 0.00202 µM) and 2.7 ng/mL (≈ 0.00497 µM), respectively.

These data come from ChEMBL document CHEMBL1150072, “Two new bioactive monotetrahydrofuran Annonaceous acetogenins from the bark of Xylopia aromatica” (J Nat Prod, 1994).
